In ChEMBL document CHEMBL4622968, “Discovery of [1,2,4]triazolo[4,3-a]pyridines as potent Smoothened inhibitors targeting the Hedgehog pathway with improved antitumor activity in vivo” (Bioorg Med Chem, 2020) one finds KA and Activity data, which are given here for one molecule.

Assay [1] addresses T1, Protein smoothened (Homo sapiens, UniProt Q99835). The assay can be described thus: Binding affinity to recombinant human Smo receptor assessed as association constant at equilibrium by SPR analysis.
The test system of assay [2] is MDA-MB-468. Kind of assay: Induction of apoptosis in human MDA-MB-468 cells assessed as live cells at 28 uM incubated for 48 hrs by annexin-V-FITC staining based flow cytometric method (reference value: 98.5 %). Type of assay: functional.
Assay [3] concerns MDA-MB-468. The assay can be described thus: Induction of apoptosis in human MDA-MB-468 cells assessed as necrotic cells at 56 uM incubated for 48 hrs by annexin-V-FITC staining based flow cytometric method (reference value: 1.52 %). It is filed as functional.
Assay [4] has as its target T1, Protein smoothened. The assay can be described thus: Displacement of BODIPY-Cyclopamine from wild type Smo receptor (unknown origin) expressed in HEK293 cells incubated for 12 hrs by Hoechst 33342 based fluorescence microscopic method. It is filed as cell-based. The essentials:
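HEK293 cells were transiently transfected in triplicate with a wild-type Smo plasmid, with expression confirmed by western blot. Cells were loaded with BODIPY-cyclopamine, then given unlabelled cyclopamine (25 μM) or test compound (1 or 25 μM) for 12 h at 37 °C. Nuclei were counterstained with Hoechst 33342. Green fluorescence was imaged by fluorescence microscopy.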

T1 sequence (Q99835 whole entry): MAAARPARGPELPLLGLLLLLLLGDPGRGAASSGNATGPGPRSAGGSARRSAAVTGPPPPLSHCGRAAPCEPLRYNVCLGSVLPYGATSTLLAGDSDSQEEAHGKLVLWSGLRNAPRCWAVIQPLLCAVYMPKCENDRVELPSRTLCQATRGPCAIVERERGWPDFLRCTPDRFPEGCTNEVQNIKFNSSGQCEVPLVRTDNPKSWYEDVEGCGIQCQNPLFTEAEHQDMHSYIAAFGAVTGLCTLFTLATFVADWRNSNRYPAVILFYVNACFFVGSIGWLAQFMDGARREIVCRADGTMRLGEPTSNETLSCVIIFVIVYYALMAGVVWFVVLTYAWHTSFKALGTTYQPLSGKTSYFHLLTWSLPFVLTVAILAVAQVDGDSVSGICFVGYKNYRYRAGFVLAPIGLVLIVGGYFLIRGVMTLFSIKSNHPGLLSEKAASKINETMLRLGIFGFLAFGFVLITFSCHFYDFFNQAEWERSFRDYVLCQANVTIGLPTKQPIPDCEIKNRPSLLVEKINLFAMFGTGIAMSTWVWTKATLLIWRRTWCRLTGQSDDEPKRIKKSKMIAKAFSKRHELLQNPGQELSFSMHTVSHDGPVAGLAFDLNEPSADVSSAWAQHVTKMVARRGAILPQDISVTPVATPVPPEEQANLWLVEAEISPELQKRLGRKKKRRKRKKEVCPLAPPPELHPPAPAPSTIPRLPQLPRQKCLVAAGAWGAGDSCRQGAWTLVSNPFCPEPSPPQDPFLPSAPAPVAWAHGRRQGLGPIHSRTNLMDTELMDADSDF

`O=C(Nc1ccc(Cl)c(-c2nnc3c(Cl)cccn23)c1)c1ccc(Cl)nc1Cl`: the KA on Protein smoothened [1] is 9.71 ×10⁷ /M. Besides, the Activity in the assay with MDA-MB-468 [2] was 67.8%; in the assay on MDA-MB-468 [3], 9.06%; at Protein smoothened [4], “Dose-dependent effect”.
